Measurements published in ChEMBL document CHEMBL4177595, “Design and synthesis of a novel series of orally active, selective somatostatin receptor 2 agonists for the treatment of type 2 diabetes” (Bioorg Med Chem, 2017).
pIC50: −log10 of the molar value.

What was measured:
HepG2 = experiment: Induction of phospholipidosis in human HepG2 cells up to 50 uM after 24 hrs by NBD-PE fluorophore-based assay relative to amiodarone; type: cell-based; details: hepg2, 24 h
[1] = target: Somatostatin receptor type 2 (Homo sapiens, UniProt P30874); experiment: Displacement of [125I]somatostatin-14 (Tyr11) from human SSTR2 expressed in CHO dhfr cell membranes after 60 mins by TopCount scintillation counting method
How it was run: (§1)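 Membrane fractions were prepared from CHO dhfr- cells stably transfected with each human SSTR subtype, with a high-expressing single colony selected for each. Membranes in 25 mM Tris-HCl pH 7.4 with 0.1% BSA, EDTA and protease inhibitors were incubated with 50 pM [125I]SST-14 (Tyr11) and a range of compound concentrations for 60 min at room temperature. Excess SST-14 defined nonspecific binding. Samples were filtered on PEI-soaked GF/B filters before counting. IC50 came from pseudo-Hill fitting.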

[2] = Lipophilicity, log D of the compound; type: physicochemical; details: octanol/water
[3] = target: Somatostatin receptor type 5 (Homo sapiens, UniProt P35346); experiment: Displacement of [125I]somatostatin-14 (Tyr11) from human SSTR5 expressed in CHO dhfr cell membranes after 60 mins by TopCount scintillation counting method; how it was run: as §1
[4] = target: Somatostatin receptor type 1 (Homo sapiens, UniProt P30872); experiment: Displacement of [125I]somatostatin-14 (Tyr11) from human SSTR1 expressed in CHO dhfr cell membranes after 60 mins by TopCount scintillation counting method; how it was run: as §1
[5] = target: Somatostatin receptor type 4 (Homo sapiens, UniProt P31391); experiment: Displacement of [125I]somatostatin-14 (Tyr11) from human SSTR4 expressed in CHO dhfr cell membranes after 60 mins by TopCount scintillation counting method; how it was run: as §1
[6] = Total clearance in Sprague-Dawley rat at 0.3 mg/kg, iv after 1 hr; type: ADME, organism-based; details: in vivo
[7] = Volume of distribution at steady state in Sprague-Dawley rat at 0.3 mg/kg, iv after 1 hr; type: ADME, organism-based; details: in vivo, read-out: Vdss
Rattus norvegicus [8] = species: Rattus norvegicus; experiment: Antidiabetic activity in Wistar rat type 2 diabetic model assessed as inhibition of glucose excursion up to 60 mins by meal tolerance test; type: functional; details: 1 h, read-out: MED
How it was run: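 Female Wistar fatty rats were fasted overnight and then dosed orally with vehicle or compound, followed by a liquid meal challenge (20 kcal/kg). Plasma glucose was followed over time. The read-out was AUC of delta plasma glucose, and a minimum effective dose was determined.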

[9] = Cmax in Sprague-Dawley rat at 1 mg/kg, po after 1 hr; type: ADME, organism-based; design: dose 1 mg/kg, route oral; details: in vivo
[10] = Tmax in Sprague-Dawley rat at 1 mg/kg, po after 1 hr; type: ADME, organism-based; details: in vivo
[11] = Oral bioavailability in Sprague-Dawley rat at 1 mg/kg after 1 hr; type: ADME, organism-based; details: in vivo
[12] = AUC in Sprague-Dawley rat at 1 mg/kg, po after 1 hr; type: ADME, organism-based; design: time < 1 hr, dose 1 mg/kg, route oral; details: in vivo
[13] = AUC in Sprague-Dawley rat at 0.3 mg/kg, iv after 1 hr; type: ADME, organism-based; design: time < 1 hr, dose 0.3 mg/kg, route intravenous; details: in vivo
[14] = MRT in Sprague-Dawley rat at 1 mg/kg, po; type: ADME, organism-based; details: in vivo
[15] = MRT in Sprague-Dawley rat at 0.3 mg/kg, iv; type: ADME, organism-based; details: in vivo
[16] = Plasma concentration in Sprague-Dawley rat at 0.3 mg/kg, iv after 5 mins; type: ADME, organism-based
[17] = target: Somatostatin receptor type 3 (Homo sapiens, UniProt P32745); experiment: Displacement of [125I]somatostatin-14 (Tyr11) from human SSTR3 expressed in CHO dhfr cell membranes after 60 mins by TopCount scintillation counting method; how it was run: as §1
Rattus norvegicus [18] = species: Rattus norvegicus; experiment: Inhibition of hypoglycemia-induced glucagon secretion in Sprague-Dawley rat pretreated for 1 hr followed by insulin addition measured after 30 mins post insulin secretion by radioimmunoassay; type: functional
How it was run: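 SD rats were given compound orally, then insulin 2 IU/kg s.c. 1 h after dosing. Tail-vein blood was drawn 30 min after insulin, and plasma glucagon was measured by radioimmunoassay. Values are means ± SD (n = 6), compared with vehicle by one-tailed Williams' test. ED50 was derived from the dose-response.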

Sequence of Somatostatin receptor type 2 (P30874 whole entry): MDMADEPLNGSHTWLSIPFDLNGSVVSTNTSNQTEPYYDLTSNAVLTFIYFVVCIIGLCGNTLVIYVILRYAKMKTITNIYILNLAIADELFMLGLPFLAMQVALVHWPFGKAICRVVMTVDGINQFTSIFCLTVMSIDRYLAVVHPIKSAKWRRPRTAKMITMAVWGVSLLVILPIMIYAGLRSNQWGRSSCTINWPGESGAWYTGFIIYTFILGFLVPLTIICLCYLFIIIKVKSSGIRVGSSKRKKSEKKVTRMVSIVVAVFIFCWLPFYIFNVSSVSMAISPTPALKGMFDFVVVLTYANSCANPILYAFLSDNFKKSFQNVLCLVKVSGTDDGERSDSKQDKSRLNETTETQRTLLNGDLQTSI
Sequence of Somatostatin receptor type 5 (P35346 whole entry): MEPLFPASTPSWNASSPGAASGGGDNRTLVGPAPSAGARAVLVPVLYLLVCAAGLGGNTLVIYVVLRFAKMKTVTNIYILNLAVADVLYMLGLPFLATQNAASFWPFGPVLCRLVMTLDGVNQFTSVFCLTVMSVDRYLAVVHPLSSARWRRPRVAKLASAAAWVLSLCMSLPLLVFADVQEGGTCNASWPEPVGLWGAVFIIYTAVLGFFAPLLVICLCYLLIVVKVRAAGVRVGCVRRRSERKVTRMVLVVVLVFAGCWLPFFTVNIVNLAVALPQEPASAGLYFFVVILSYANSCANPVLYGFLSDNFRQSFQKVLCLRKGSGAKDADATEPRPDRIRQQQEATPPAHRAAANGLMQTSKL
Sequence of Somatostatin receptor type 1 (P30872 whole entry): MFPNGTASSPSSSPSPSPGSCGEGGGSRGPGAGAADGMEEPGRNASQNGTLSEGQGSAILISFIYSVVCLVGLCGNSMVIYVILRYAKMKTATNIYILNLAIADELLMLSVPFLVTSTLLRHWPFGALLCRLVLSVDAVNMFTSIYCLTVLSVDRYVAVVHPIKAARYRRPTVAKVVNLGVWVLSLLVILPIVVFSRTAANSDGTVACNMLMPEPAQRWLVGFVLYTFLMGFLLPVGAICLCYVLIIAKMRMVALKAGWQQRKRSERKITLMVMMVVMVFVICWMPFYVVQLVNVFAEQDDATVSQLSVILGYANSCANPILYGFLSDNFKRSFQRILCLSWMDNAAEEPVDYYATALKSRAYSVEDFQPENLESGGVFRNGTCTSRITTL
Sequence of Somatostatin receptor type 4 (P31391 whole entry): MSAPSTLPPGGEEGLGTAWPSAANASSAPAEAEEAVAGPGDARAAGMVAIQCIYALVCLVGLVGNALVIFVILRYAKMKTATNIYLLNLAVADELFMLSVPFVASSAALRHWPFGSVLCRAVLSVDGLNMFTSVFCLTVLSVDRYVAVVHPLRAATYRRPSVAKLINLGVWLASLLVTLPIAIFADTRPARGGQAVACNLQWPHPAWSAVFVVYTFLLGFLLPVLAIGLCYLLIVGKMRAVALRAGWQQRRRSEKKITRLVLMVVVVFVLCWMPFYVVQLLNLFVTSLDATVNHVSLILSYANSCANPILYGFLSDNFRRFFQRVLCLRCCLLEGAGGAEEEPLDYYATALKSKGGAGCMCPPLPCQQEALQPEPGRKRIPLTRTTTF
Sequence of Somatostatin receptor type 3 (P32745 whole entry): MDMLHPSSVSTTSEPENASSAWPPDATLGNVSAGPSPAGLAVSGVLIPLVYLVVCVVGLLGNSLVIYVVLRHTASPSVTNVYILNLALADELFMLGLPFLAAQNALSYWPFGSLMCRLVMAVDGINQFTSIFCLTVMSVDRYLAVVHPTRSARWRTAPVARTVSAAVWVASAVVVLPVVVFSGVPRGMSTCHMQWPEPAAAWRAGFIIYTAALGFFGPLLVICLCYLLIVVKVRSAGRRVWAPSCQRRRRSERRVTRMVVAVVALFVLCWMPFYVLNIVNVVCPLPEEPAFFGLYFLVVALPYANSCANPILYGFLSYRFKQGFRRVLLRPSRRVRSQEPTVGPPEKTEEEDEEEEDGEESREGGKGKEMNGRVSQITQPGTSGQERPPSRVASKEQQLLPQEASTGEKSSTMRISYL

Structure (SMILES)	Activity (HepG2)	pIC50 [1]	logD [2]	other results
CCOc1ccc(CN(C)C)cc1NC(=O)[C@H](NC(=O)N1CCN(C(=O)C2CCC2)CC1)[C@@H](C)c1c[nH]c2ccccc12	32%	8.68	0.73	
CC(=O)c1ccc(CN(C)C)cc1NC(=O)[C@H](NC(=O)N1CCN(C(=O)C2CCC2)CC1)[C@@H](C)c1c[nH]c2ccccc12	46%	8.74	1.04	
CCOc1ccc(CN(C)C)cc1NC(=O)[C@H](NC(=O)N1CCC(C(=O)c2nccs2)CC1)[C@@H](C)c1c[nH]c2ccccc12	74%	8.70	1.35	
CC(=O)c1ccc(CN(C)C)cc1NC(=O)[C@H](NC(=O)N1CCN(C(=O)C(C)(C)C)CC1)[C@@H](C)c1c[nH]c2ccccc12	36%	9.01	0.68	
CCOc1ccc(CN(C)C)cc1NC(=O)[C@H](NC(=O)N1CCC(C(=O)c2ccco2)CC1)[C@@H](C)c1c[nH]c2ccccc12	54%	8.64	1.14	
C[C@@H](c1c[nH]c2ccccc12)[C@@H](NC(=O)N1CCN(C(=O)C(C)(C)C)CC1)C(=O)Nc1cc(CN(C)C)ccc1OC(F)(F)F	48%	8.55	2.18	
CCOc1ccc(CN(C)C)cc1NC(=O)[C@H](NC(=O)N1CCN(c2ccc(F)cc2)CC1)[C@@H](C)c1c[nH]c2ccccc12	99%	9.70	2.22	
C[C@@H](c1c[nH]c2ccccc12)[C@@H](NC(=O)N1CCN(c2ccc(F)cc2)C(=O)C1)C(=O)Nc1cc(CN(C)C)ccc1OC(F)(F)F	50%	9.28	2.73	
CC(=O)c1ccc(CN(C)C)cc1NC(=O)[C@H](NC(=O)N1CCN(c2ccc(F)cc2)C(=O)C1)[C@@H](C)c1c[nH]c2ccccc12	37%	9.51	1.59	
CCOc1ccc(CN(C)C)cc1NC(=O)[C@H](NC(=O)N1CCC(c2ccccc2)CC1)[C@@H](C)c1c[nH]c2ccccc12	111%	9.70	3	pIC50 [3]: < 7.00
CCOc1ccc(CN(C)C)cc1NC(=O)[C@H](NC(=O)N1CCN(C(=O)C(C)(C)C)CC1)[C@@H](C)c1c[nH]c2ccccc12	38%	8.64	1.09	
CCOc1ccc(CN(C)C)cc1NC(=O)[C@H](NC(=O)N1CCC(C(=O)C(C)C)CC1)[C@@H](C)c1c[nH]c2ccccc12	63%	8.96	1.5	
CCOc1ccc(CN(C)C)cc1NC(=O)[C@H](NC(=O)N1CCC(C(=O)c2cccs2)CC1)[C@@H](C)c1c[nH]c2ccccc12	98%	9.24	1.89	
CC(=O)c1ccc(CN(C)C)cc1NC(=O)[C@H](NC(=O)N1CCN(c2ccc(F)cc2C)C(=O)C1)[C@@H](C)c1c[nH]c2ccccc12	30%	9.62	1.81	
CC(=O)c1ccc(CN(C)C)cc1NC(=O)[C@H](NC(=O)N1CCC(C(=O)c2cccs2)CC1)[C@@H](C)c1c[nH]c2ccccc12	91%	9.17	1.84	
CCOc1ccc(CN(C)C)cc1NC(=O)[C@H](NC(=O)N1CCC(C(=O)C2CCC2)CC1)[C@@H](C)c1c[nH]c2ccccc12	75%	9.22	1.55	
CCOc1ccc(CN(C)C)cc1NC(=O)[C@H](NC(=O)N1CCN(c2ccc(F)cc2C)C(=O)C1)[C@@H](C)c1c[nH]c2ccccc12	47%	9.70	1.86	
CCOc1ccc(CN(C)C)cc1NC(=O)[C@H](NC(=O)N1CCC(C(=O)c2ccccn2)CC1)[C@@H](C)c1c[nH]c2ccccc12	81%	8.59	1.57	
CCOc1ccc(CN(C)C)cc1NC(=O)[C@H](NC(=O)N1CCN(c2ccc(F)cc2)C(=O)C1)[C@@H](C)c1c[nH]c2ccccc12	36%	9.70	1.65	
CC(=O)c1ccc(CN(C)C)cc1NC(=O)[C@H](NC(=O)N1CCC(C(=O)C(C)C)CC1)[C@@H](C)c1c[nH]c2ccccc12	58%	8.70	1.44	
CC(=O)c1ccc(CN(C)C)cc1NC(=O)[C@H](NC(=O)N1CCC(C(=O)C2CCC2)CC1)[C@@H](C)c1c[nH]c2ccccc12	84%	9.16	1.5	
CCOc1ccc(CN(C)C)cc1NC(=O)[C@H](NC(=O)N1CCC(C(=O)CC(C)C)CC1)[C@@H](C)c1c[nH]c2ccccc12	76%	9.05	2.01	
Cc1cc(F)ccc1N1CCN(C(=O)N[C@@H](C(=O)Nc2cc(CN(C)C)ccc2OC(F)(F)F)[C@@H](C)c2c[nH]c3ccccc23)CC1=O	58%	9.57 to 9.77	2.95	pIC50 [4]: 5.29; pIC50 [5]: 7.00; clearance [6]: 43.5 mL/min/kg; Vd [7]: 6.63 L/kg; minimal effective dose (Rattus norvegicus [8]): 3 mg/kg; Cmax [9]: 10.3 ng/mL; Tmax [10]: 0.83 h; bioavailability [11]: 5.8%; AUC at 1 h [12]: 22.9 ng·h/mL; AUC at 1 h [13]: 119 ng·h/mL; MRT [14]: 5.69 h; pIC50 [3]: 5.77; MRT [15]: 2.57 h; concentration at 5 min [16]: 194 ng/mL; pIC50 [17]: 6.44; ED50 (Rattus norvegicus [18]): 1.1 mg/kg
CCCCc1oc2ccccc2c1C(=O)c1cc(I)c(OCCN(CC)CC)c(I)c1 [AMIODARONE]	100%			
